Measurements published in ChEMBL document CHEMBL2311400, “Synthesis and biological evaluation of 4-(aminomethyl)-1-hydroxypyrazole analogues of muscimol as γ-aminobutyric acid(a) receptor agonists” (J Med Chem, 2013).
Activity calls are given as the source filed them. The calls are words filed in the database; no cut-off is given here.

How the values were obtained:
[1] = target: T1, Gamma-aminobutyric acid receptor subunit rho-1 (Homo sapiens, UniProt P24046); assay: Agonist activity at human GABAA rho1 receptor expressed in TSA201 cells after 1 min by FLIPR assay; format: cell-based
T1 sequence (P24046 whole entry): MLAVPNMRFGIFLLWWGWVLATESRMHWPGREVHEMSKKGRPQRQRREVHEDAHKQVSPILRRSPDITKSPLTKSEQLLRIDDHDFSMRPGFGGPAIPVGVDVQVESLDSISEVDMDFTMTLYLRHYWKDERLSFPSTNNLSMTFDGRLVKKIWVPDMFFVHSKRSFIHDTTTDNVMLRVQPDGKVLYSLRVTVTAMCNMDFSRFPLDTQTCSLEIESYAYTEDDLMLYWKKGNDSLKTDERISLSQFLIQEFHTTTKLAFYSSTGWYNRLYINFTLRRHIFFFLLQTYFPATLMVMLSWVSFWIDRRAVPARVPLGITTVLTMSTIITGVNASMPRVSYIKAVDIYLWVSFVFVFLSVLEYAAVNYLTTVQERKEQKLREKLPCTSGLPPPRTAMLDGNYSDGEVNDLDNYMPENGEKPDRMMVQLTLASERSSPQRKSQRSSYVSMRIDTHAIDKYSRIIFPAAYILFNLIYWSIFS
How it was run: (§1)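 tsA201 cells transfected with 5 μg human ρ1 cDNA, then plated on poly-D-lysine plates for 16–24 h. Loaded with FLIPR membrane potential blue dye in Krebs buffer (pH 7.4), 30 min at 37 °C. Emission at 560 nm (excitation 530 nm) recorded before and up to 1 min after agonist addition. Curves fitted from ΔFU; duplicate, at least three times.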

[2] = target: T2, GABA-A receptor; alpha-1/beta-2/gamma-2 (Homo sapiens, UniProt P14867+P18507+P47870); assay: Agonist activity at human GABAA alpha1beta2gamma2S receptor expressed in TSA201 cells after 1 min by FLIPR assay; format: cell-based
T2 sequence (P14867 whole entry): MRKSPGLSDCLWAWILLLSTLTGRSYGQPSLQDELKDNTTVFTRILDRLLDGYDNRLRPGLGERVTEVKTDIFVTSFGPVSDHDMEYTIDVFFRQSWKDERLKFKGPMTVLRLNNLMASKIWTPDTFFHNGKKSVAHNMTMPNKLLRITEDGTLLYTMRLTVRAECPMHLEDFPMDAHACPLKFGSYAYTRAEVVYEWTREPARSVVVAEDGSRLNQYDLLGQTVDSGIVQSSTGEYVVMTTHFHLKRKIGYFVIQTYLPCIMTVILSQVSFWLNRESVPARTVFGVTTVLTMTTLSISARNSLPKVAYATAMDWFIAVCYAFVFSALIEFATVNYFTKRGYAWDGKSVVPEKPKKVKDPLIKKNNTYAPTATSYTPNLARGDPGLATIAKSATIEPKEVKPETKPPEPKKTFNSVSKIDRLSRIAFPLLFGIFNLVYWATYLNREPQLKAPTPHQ
T2 sequence (P47870 whole entry): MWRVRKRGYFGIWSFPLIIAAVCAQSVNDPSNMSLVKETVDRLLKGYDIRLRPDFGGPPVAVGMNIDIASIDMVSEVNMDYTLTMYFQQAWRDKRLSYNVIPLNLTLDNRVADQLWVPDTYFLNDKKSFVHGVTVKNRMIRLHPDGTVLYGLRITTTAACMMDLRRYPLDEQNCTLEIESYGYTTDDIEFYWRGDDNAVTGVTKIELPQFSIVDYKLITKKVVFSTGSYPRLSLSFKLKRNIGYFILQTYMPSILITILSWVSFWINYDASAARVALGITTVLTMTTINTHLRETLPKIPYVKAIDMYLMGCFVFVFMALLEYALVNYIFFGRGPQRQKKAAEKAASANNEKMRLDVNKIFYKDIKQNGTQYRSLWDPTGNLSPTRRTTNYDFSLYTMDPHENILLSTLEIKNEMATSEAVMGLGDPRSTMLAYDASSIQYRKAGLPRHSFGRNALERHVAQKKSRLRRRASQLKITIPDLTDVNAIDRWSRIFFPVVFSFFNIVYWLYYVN
T2 sequence (P18507 whole entry): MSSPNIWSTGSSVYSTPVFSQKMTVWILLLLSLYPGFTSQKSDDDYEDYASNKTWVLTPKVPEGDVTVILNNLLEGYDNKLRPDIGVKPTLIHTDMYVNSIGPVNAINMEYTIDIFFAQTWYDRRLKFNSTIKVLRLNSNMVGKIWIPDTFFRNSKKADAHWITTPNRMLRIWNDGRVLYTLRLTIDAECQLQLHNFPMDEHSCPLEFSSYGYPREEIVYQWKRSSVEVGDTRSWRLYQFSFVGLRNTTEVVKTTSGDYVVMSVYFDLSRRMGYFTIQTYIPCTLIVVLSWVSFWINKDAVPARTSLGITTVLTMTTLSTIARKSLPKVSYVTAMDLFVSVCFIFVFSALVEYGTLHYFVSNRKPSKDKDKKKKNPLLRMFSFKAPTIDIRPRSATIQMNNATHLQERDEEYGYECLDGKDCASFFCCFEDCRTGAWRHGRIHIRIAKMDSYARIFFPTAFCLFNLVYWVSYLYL
How it was run: (§2)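 tsA201 cells transfected with 1 μg α (1, 2, 3 or 5), 1 μg β2 and 3 μg γ2S cDNA (Polyfect). Cells replated onto poly-D-lysine plates and assayed 16–24 h later. Loaded with FMP blue dye in Krebs buffer pH 7.4 for 30 min at 37 °C.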

[3] = Displacement of [3H]muscimol from GABAA receptor in rat synaptic membrane after 60 mins by scintillation counting analysis; format: cell membranes
How it was run: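 Membranes from cortex and central hemispheres of male SPRD rat brains, washed repeatedly in 50 mM Tris-HCl pH 7.4. 70–80 μg protein per well incubated with [3H]muscimol. Separated by GF/C filtration with ice-cold buffer washes; bound radioactivity counted by scintillation. Nonspecific binding defined with 1.0 mM GABA.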

[4] = target: T1, Gamma-aminobutyric acid receptor subunit rho-1; assay: Agonist activity at human GABAA rho1 receptor expressed in TSA201 cells at 300 to 500 uM after 1 min by FLIPR assay; format: cell-based
[5] = target: T3, GABA-A receptor; alpha-1/beta-2/gamma-2 (Homo sapiens) (UniProt P14867+P47870+P18507); assay: Agonist activity at human GABAA alpha1beta2gamma2S receptor expressed in TSA201 cells at 300 to 500 uM after 1 min by FLIPR assay; format: cell-based
[6] = tested on: TSA201; assay: Agonist activity at human GABAA alpha5beta2gamma2S receptor expressed in TSA201 cells after 1 min by FLIPR assay relative to GABA; format: cell-based
How it was run: as §2, with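 “°C. Fluorescence (ex 530/em 560 nm) read before and up to 1 min after agonist addition. ΔFU concentration-response curves; duplicate, ≥3 experiments.” for “°C.”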

[7] = target: GABA A receptor alpha-3/beta-2/gamma-2 (Homo sapiens) (UniProt P47870+P18507+P34903); assay: Agonist activity at human GABAA alpha3beta2gamma2S receptor expressed in TSA201 cells after 1 min by FLIPR assay relative to GABA; format: cell-based
How it was run: as §2, with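 “°C. Fluorescence (ex 530/em 560 nm) read before and up to 1 min after agonist addition. ΔFU concentration-response curves; duplicate, ≥3 experiments.” for “°C.”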

[8] = target: GABA A receptor alpha-2/beta-2/gamma-2 (Homo sapiens) (UniProt P47870+P18507+P47869); assay: Agonist activity at human GABAA alpha2beta2gamma2S receptor expressed in TSA201 cells after 1 min by FLIPR assay relative to GABA; format: cell-based
How it was run: as §2, with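 “°C. Fluorescence (ex 530/em 560 nm) read before and up to 1 min after agonist addition. ΔFU concentration-response curves; duplicate, ≥3 experiments.” for “°C.”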

[9] = target: T1, Gamma-aminobutyric acid receptor subunit rho-1; assay: Agonist activity at human GABAA rho1 receptor expressed in TSA201 cells after 1 min by FLIPR assay relative to GABA; format: cell-based; how it was run: as §1
[10] = target: T1, Gamma-aminobutyric acid receptor subunit rho-1; assay: Agonist activity at human GABAA rho1 receptor expressed in HEK293 cells by patch clamp electrophysiology assay; format: cell-based
How it was run: (§3)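 Human ρ1 (pCDNA3) co-transfected with a GFP plasmid into HEK 293 cells. Whole-cell voltage clamp at −60 mV, 40–72 h after transfection, room temperature (20–22 °C). Extracellular solution pH 7.35; intrapipette solution with KCl 140 mM, EGTA 10 mM, MgATP 2 mM, pH 7.3.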

[11] = target: T2, GABA-A receptor; alpha-1/beta-2/gamma-2; assay: Agonist activity at human GABAA alpha1beta2gamma2S receptor expressed in HEK293 cells by patch clamp electrophysiology assay; format: cell-based
[12] = target: T4, GABA A receptor alpha-2/beta-2/gamma-2 (Homo sapiens, UniProt P18507+P47869+P47870); assay: Agonist activity at human GABAA alpha2beta2gamma2S receptor expressed in TSA201 cells after 1 min by FLIPR assay; format: cell-based; how it was run: as §2
T4 sequence (P47870 whole entry): T2 sequence (P47870 whole entry)
T4 sequence (P18507 whole entry): T2 sequence (P18507 whole entry)
T4 sequence (P47869 whole entry): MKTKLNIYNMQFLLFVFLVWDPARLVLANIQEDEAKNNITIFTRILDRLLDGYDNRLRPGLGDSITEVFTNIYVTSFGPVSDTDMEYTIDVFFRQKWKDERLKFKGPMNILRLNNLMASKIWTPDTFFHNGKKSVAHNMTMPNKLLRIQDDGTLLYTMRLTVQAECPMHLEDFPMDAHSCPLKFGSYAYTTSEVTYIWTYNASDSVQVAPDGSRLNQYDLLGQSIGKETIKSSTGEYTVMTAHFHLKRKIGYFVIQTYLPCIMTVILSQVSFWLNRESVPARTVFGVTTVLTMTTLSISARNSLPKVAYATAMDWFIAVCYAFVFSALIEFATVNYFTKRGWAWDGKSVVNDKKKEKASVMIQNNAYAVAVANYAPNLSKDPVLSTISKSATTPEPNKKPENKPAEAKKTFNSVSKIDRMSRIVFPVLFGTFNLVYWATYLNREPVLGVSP

[13] = target: T5, GABA A receptor alpha-3/beta-2/gamma-2 (Homo sapiens, UniProt P18507+P34903+P47870); assay: Agonist activity at human GABAA alpha3beta2gamma2S receptor expressed in TSA201 cells after 1 min by FLIPR assay; format: cell-based; how it was run: as §2
T5 sequence (P47870 whole entry): T2 sequence (P47870 whole entry)
T5 sequence (P18507 whole entry): T2 sequence (P18507 whole entry)
T5 sequence (P34903 whole entry): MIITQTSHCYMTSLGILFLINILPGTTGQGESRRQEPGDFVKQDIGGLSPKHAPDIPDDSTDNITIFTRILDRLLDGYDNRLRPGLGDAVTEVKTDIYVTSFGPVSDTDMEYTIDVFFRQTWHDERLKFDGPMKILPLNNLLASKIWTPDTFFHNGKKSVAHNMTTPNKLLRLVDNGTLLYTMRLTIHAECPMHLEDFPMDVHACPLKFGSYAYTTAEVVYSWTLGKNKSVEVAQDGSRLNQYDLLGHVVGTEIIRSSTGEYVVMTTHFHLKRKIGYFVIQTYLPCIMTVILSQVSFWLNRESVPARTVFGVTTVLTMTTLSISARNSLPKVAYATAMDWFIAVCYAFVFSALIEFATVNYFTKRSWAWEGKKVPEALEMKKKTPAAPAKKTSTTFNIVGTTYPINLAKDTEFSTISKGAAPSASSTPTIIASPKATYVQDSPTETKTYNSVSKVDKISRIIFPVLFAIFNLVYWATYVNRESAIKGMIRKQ

[14] = Agonist activity at human GABAA alpha5beta2gamma2S receptor expressed in TSA201 cells after 1 min by FLIPR assay; format: cell-based; details: tsA201, 1 min
[15] = target: T1, Gamma-aminobutyric acid receptor subunit rho-1; assay: Agonist activity at human GABAA rho1 receptor expressed in HEK293 cells by patch clamp electrophysiology assay relative to GABA; format: cell-based; how it was run: as §3
[16] = target: T3, GABA-A receptor; alpha-1/beta-2/gamma-2 (Homo sapiens); assay: Agonist activity at human GABAA alpha1beta2gamma2S receptor expressed in HEK293 cells by patch clamp electrophysiology assay relative to GABA; format: cell-based
[17] = target: T3, GABA-A receptor; alpha-1/beta-2/gamma-2 (Homo sapiens); assay: Agonist activity at human GABAA alpha1beta2gamma2S receptor expressed in TSA201 cells after 1 min by FLIPR assay relative to GABA; format: cell-based
How it was run: as §2, with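 “°C. Fluorescence (ex 530/em 560 nm) read before and up to 1 min after agonist addition. ΔFU concentration-response curves; duplicate, ≥3 experiments.” for “°C.”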

[18] = target: T1, Gamma-aminobutyric acid receptor subunit rho-1; assay: Agonist activity at human GABAA rho1 receptor expressed in HEK293 cells at up to 300 uM by patch clamp electrophysiology assay; format: cell-based
[19] = target: T3, GABA-A receptor; alpha-1/beta-2/gamma-2 (Homo sapiens); assay: Agonist activity at human GABAA alpha1beta2gamma2S receptor expressed in HEK293 cells at up to 300 uM by patch clamp electrophysiology assay; format: cell-based

NCc1cn(O)nc1-c1ccc(-c2ccccc2)cc1 showed an EC50 [1] greater than 500 µM, an EC50 [2] greater than 300 µM and a Ki [3] of 13 µM. For the same compound, the pKi [3] was 4.89, the Activity [4] was “inactive” and the Activity [5] was “inactive”.
Work on NCc1cn(O)nc1I yielded an EC50 [1] greater than 500 µM, an EC50 [2] greater than 500 µM and a Ki [3] of 32 µM. It also gave a pKi [3] of 4.5.
Work on CCc1nn(O)cc1CN yielded an EC50 [1] greater than 500 µM, an EC50 [2] greater than 500 µM and a Ki [3] of 94 µM. It also gave a pKi [3] of 4.03.
For NCc1cn(O)nc1CCc1ccncc1, the Ki [3] was greater than 100 µM.
In the case of NCc1cnn(O)c1, the Rmax [6] is reported as 77%, the Rmax [7] is reported as 77% and the Rmax [8] is reported as 77%. It also gave an Rmax [9] of 77%, an EC50 [1] of 3.1 µM and an EC50 [2] of 13 µM. For the same compound, the Ki [3] was 0.22 µM, the pKi [3] was 6.68 and the EC50 [10] was 55 µM. It also gave an EC50 [11] of 19 µM, an EC50 [12] of 4.5 µM and an EC50 [13] of 5.6 µM. It also gave an EC50 ([14]; read-out: EC50) of 0.78 µM, an EC50 ([14]; read-out: pEC50 (converted)) of 0.794 µM and an Rmax [15] of 70%. It also gave an Rmax [16] of 69% and an Rmax [17] of 77%.
For Cc1c(O)noc1CN, the Ki [3] was 54 µM, the pKi [3] was 4.28 and the Activity [18] was “inactive”. The Activity [19] was “inactive”.
In the case of NCc1cn(O)nc1-c1cccc(-c2ccccc2)c1, the EC50 [1] is reported as greater than 500 µM, the EC50 [2] is reported as greater than 500 µM and the Ki [3] is reported as 17 µM. The pKi [3] was 4.81, the Activity [4] was “inactive” and the Activity [5] was “inactive”.
Compound NCc1cn(O)nc1Cc1ccccc1 has a Ki [3] greater than 100 µM.
With NCc1cn(O)nc1CCc1ccccc1 the Ki [3] was greater than 100 µM.
Work on Cc1nn(O)cc1CN yielded a Ki [3] of 68 µM and a pKi [3] of 4.16.
